High-throughput results as filed in PubChem.
Most compounds without a hit are left out; they make up all but 4.6% or so of the library.
UCH37 DUB inh = inhibitors of human deubiquitinating enzyme UCH37; Q9Y5K5; purified proteasome/UCH37, Ub-AMC cleavage fluorescence; inhibition, % (no concentration beside the values); 330,000 compounds, 0.33% hits; AID 588478;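 active = mean inhibition over replicate wells above about 20%, limit read from the data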;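 note: 0% = compound-free wells with enzyme and 100% = wells lacking proteasome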
Target sequence (Q9Y5K5 whole entry, looked up): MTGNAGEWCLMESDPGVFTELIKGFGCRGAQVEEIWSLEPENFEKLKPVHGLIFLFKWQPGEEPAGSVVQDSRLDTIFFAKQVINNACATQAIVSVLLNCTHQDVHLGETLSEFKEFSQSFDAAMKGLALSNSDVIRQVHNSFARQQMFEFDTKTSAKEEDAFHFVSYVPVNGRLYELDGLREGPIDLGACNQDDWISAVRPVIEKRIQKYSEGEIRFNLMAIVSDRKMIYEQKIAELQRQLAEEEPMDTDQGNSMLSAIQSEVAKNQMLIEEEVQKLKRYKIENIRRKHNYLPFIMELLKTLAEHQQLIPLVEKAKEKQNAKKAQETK
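Material: human UCH37 enzyme supplied as purified proteasome complex / Amount: 0.15 nM proteasome as dispensed / Buffer or medium: pH 7.4 Tris-HCl (50 mM) with ovalbumin, ATP-MgCl2, DTT / Times: preincubation 30 min, reaction 25 min, room temperature / Technique: AMC fluorescence from Ub-AMC cleavage, excitation 355 nm, emission 460 nm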
Rtt109 Vps75 = C. albicans Rtt109 histone acetyltransferase inhibition. Q5AAJ8. purified Rtt109/Vps75, ThioGlo CoA-SH fluorescence, 4 h. inhibition, % at 34.9 µM. 330,000 compounds, 0.16% hits;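 active = inhibition of at least 50% in every replicate; inconclusive = best replicate reaches 50% inhibition but some replicates fall short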
Target sequence (Q5AAJ8 whole entry, looked up): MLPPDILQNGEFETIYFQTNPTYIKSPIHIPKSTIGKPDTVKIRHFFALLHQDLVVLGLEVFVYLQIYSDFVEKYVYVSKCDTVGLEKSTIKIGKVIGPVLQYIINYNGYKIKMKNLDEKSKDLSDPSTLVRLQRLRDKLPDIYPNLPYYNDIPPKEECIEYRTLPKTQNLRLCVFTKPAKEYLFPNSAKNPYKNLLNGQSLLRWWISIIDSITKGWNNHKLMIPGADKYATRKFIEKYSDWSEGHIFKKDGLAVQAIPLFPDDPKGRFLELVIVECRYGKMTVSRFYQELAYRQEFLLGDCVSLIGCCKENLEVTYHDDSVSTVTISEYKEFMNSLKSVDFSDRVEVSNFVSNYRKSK
HDAC3 inh = inhibitors of human histone deacetylase 3. 320,000 compounds, 0.15% hits. inhibition, % at 8.3 µM. recombinant HDAC3, fluorogenic peptide/trypsin coupled, fluorescence. O15379; in the data active = inhibition above about 26%, passing the limit was not always enough; inconclusive = no clear call, values can overlap the other calls
PfM18AAP inh = PfM18AAP enzyme inhibition; inhibition, % at 7.35 µM; 290,000 compounds, 1.2% hits; recombinant PfM18AAP, H-Glu-NHMec fluorogenic cleavage;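 active = inhibition above the campaign mean inhibition over all tested compounds plus 3 SD, cut at about 28% in these data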;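 note: 0% = plate median of test compound wells and 100% = 2 mM ZnCl2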
ALR H2O2 inh = blocks human ALR sulfhydryl oxidase activity | P55789 | purified ALR, DTT oxidation, H2O2 HRP-luminol luminescence | inhibition, % (no concentration beside the values) | 290,000 compounds, 3.8% hits | AID 485317;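 active = mean replicate inhibition above about 79%, with every replicate also reaching it, limit read from the data; inconclusive = only one of the two criteria met; inactive = mean below limit and not every replicate reaching it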
FAS TE block = blocks the thioesterase domain of human fatty acid synthase; inhibition, % at 15 µM; recombinant FAS-TE, OMFH fluorogenic substrate, fluorescence endpoint; P49327; 360,000 compounds, 0.67% hits;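 active = compounds whose normalised, plate-corrected inhibition of enzyme fluorescence in the single-dose primary screen is 50% or more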;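 note: 0% = DMSO with enzyme and 100% = substrate without enzyme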
UCH37 reconfirm = UCH37 Ub-AMC cleavage inhibition, confirmed; shares compounds with UCH37 DUB inh; Proteasome-bound UCH37, Ub-AMC cleavage fluorescence; inhibition, % at 20 µM; 480 compounds, 27% hits; AID 624100;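 active = average inhibition over replicates above about 50%, so the earlier screening hit is confirmed, limit read from the data; inactive = the rest, counted as false positives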;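 note: based on cleavage rate fitted by regression over a 30 min kinetic read; 0% = proteasome plus Ub-AMC and 100% = Ub-AMC without proteasome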
* marks the source's active call; other numbers are inactive results; ? = inconclusive; · = no result given.

SMILES	UCH37 DUB inh	Rtt109 Vps75	HDAC3 inh	PfM18AAP inh	ALR H2O2 inh	FAS TE block	UCH37 reconfirm
COc1ccc(C(=O)Nc2cccc(C(C)=NNC(=O)c3ccc([N+](=O)[O-])c(C)c3)c2)cc1OC	6	·	·	·	·	·	·
COC(=O)/C(=C/c1ccco1)NC(=O)c1ccc(Br)o1	6	-6	10	-1	7	-6	·
CCC(C)(C)c1ccc(OCCCC[n+]2ccc(C)cc2)c(C(C)(C)CC)c1	27*	·	34*	-8	45	·	21
Cc1oc2c(c1C(=O)c1ccccc1)C(=O)C(=O)c1ccccc1-2	49*	-3	-2	7	20	6	33
O=C(CN1CCCc2ccccc21)NN=Cc1ccc(F)cc1F	1	·	·	·	·	·	·
Cc1ccc(C)c(-n2nnnc2SCC(=O)NCCC2=CCCCC2)c1	59*	-7	3	-3	13	16	47
COc1ccc(O)c(C2(O)C(=O)c3ccccc3C2=O)c1	0	25	-2	3	17	-8	·
O=C(NCCC1=CCCCC1)C1COc2ccccc2O1 (stereo unspecified)	47*	-14	2	-1	-4	-1	67*
O=C1Cc2ccccc2C(=O)N1CCc1ccccc1	62*	9	-1	0	·	45	10
Cc1cccc(NC(=O)Nc2cnccn2)c1	3	·	0	-3	1	-11	·
CN1C(=O)/C(=C/C=C2/CCCN2C)N(C)C1=S	34*	1	8	0	15	-9	29
Nc1ccc(C(=O)OCC(=O)N2CCOCC2)cc1[N+](=O)[O-]	38*	-5	3	-7	-23	-4	8
O=S(=O)(O)c1cccc2c(N=Nc3ccc(O)c4ncccc34)cccc12	36*	3	3	16	33	75*	39
O=C(O)c1cccc(NC(=S)NN=Cc2ccccc2OCc2cccc(Br)c2)c1	4	·	·	·	·	·	·
Cc1ccc(CN2CCN(N=Cc3ccc(Cl)c([N+](=O)[O-])c3)CC2)cc1	8	·	·	·	·	·	·
COc1ccc(C2/C(=C(\O)c3ccc(OC)c(Cl)c3)C(=O)C(=O)N2CCN(C)C)cc1 (stereo unspecified)	34*	10	10	-6	4	-1	14
COc1ccccc1N1CCN(C(=O)CCC(=O)N2CCN(c3ccccc3OC)CC2)CC1	-2	4	-2	-4	?	-4	·
Oc1ccc(N=Nc2nc(-c3ccccc3)c(-c3ccccc3)[nH]2)cc1	10	-4	1	4	14	18	·
COc1ccc(S(=O)(=O)N2CCN(C(=O)c3cccc(S(=O)(=O)N4CCCC4)c3)CC2)cc1	·	·	·	·	·	-2	·
O=C(O)c1cc([N+](=O)[O-])ccc1Nc1ccccc1	14	-16	0	0	9	-5	·
Cc1nc(C(=NO)C(N)=O)cs1	2	·	·	·	·	·	·
Cc1cccc(C(=O)N2CCCCCC2)c1	28	-6	0	-14	-4	-4	42
O=C1C(O)=C(O)C(=O)c2ccccc21	72*	20	3	·	42	-3	-38
COc1ccc(NC(=O)c2ccc(Br)o2)cc1	40*	-4	8	0	-19	-16	2
O=C(COC(=O)c1ccc([N+](=O)[O-])s1)NCCc1ccccc1	81*	7	4	·	-14	8	14
SMILES	UCH37 DUB inh	Rtt109 Vps75	HDAC3 inh	PfM18AAP inh	ALR H2O2 inh	FAS TE block	UCH37 reconfirm
Cc1nn(-c2ccccc2)c(C)c1C=Nn1c(-c2ccncc2)n[nH]c1=S	2	·	·	·	·	·	·
O=C1Nc2c(Cl)cc(Cl)cc2C1=O	62*	-8	·	·	·	-9	75*
CC(C)(C)OC(=O)NCCCCCNC(=O)c1nc[nH]c1C(=O)NCC(=O)OCc1ccccc1	1	-3	1	·	1	29	·
O=c1cc(-c2ccco2)nc(-c2cccs2)o1	43*	-9	9	10	16	-4	19
Nc1ccc2c(c1)C(=O)C(=O)c1ccccc1-2	99*	-9	-2	12	33	30	101*
COc1cc([N+](=O)[O-])cc(C=NNC(=O)CSc2nnc(-c3ccccc3)n2C)c1O	14	·	·	·	·	·	·
Cn1cc(Cl)c(-c2n[nH]c(=S)n2C2CCCCC2)n1	3	6	3	8	7	-2	·
CC(=O)Nc1ccc(C=NN2C(=O)NC(C)(c3ccc(OC(F)F)cc3)C2=O)cc1 (stereo unspecified)	2	·	·	·	·	·	·
CC(=NNC(=O)c1ccc2c(c1)OCO2)c1ccc(NC(=O)C(F)(F)F)cc1	7	·	·	·	·	·	·
CC(C)NC(=O)/C(C#N)=C\c1ccc(N(C)C)o1	37*	8	11	10	97*	-24	36
CC(=NNC(=S)NCc1ccccc1)c1ccc(Cl)s1	5	·	·	·	·	·	·
Cc1ccccc1NS(=O)(=O)c1cc(C(=O)NCCC2=CCCCC2)ccc1C	40*	4	9	2	-2	22	41
O=C(NN=Cc1ccncc1)c1cnccn1	7	·	·	·	·	·	·
CCc1ccc(OC(=O)CN2C(=O)c3ccccc3C2=O)cc1	0	5	4	-10	7	0	·
N#Cc1c(N2CCCC2)nc(N)c2c(N)nc(N3CCCC3)cc12	31*	-4	-12	1	-161	28	1
COc1cccc(N2CCN(c3ccc4nnc(CCC(=O)Nc5cc(C)ccn5)n4n3)CC2)c1	3	-2	-4	-6	58	-1	·
COc1ccc(C(=O)C(C=NO)=NNc2ccc(F)cc2)cc1	7	·	·	·	·	·	·
COc1cc(C=NNC(=O)c2ccc(-c3ccccc3)cc2)cc(OC)c1OC(C)=O	-14	·	·	·	·	·	·
CCc1ccc(C=NNC(=O)c2cc(C)on2)s1	11	·	·	·	·	·	·
COc1cc(OC)c2c(c1)C(=O)c1cc(OC)cc(OC)c1C2=O	43*	2	2	2	-3	-3	31
O=C(OCc1ccc(Br)cc1)c1cccnc1	3	2	1	3	0	0	·
CC(C)(C)c1cc[n+](C2=C([O-])c3ccccc3C(=O)/C2=N\S(=O)(=O)c2cccs2)cc1	50*	·	4	6	-25	10	58*
Cc1c(/C(O)=C2\C(=O)C(=O)N(CCCN(C)C)C2c2cccs2)cnn1-c1ccccc1 (stereo unspecified)	35*	-23	·	·	·	-3	2
O=C(CN1CCSCC1)NN=Cc1cccc(Cl)c1	5	·	·	·	·	·	·
O=C(NN=Cc1ccc([N+](=O)[O-])cc1)c1cccc2cc[nH]c12	2	·	·	·	·	·	·
NC(=O)C1CCN(C2=C(NS(=O)(=O)c3ccc(Cl)cc3)C(=O)c3ccccc3C2=O)CC1	33*	4	1	3	·	1	30
CCOC(=O)CC1=NN(c2ccccc2)C(=O)/C1=C\c1ccc(OC)cc1OC	35*	13	-5	2	-17	-7	-3
CS(=O)(=O)c1ccc(S(=O)CC(=O)OCc2ccccc2)c([N+](=O)[O-])c1 (stereo unspecified)	44*	4	·	11	·	23	22
O=C(COC(=O)c1ccc([N+](=O)[O-])s1)NCc1ccc(F)cc1	65*	-1	0	7	-30	0	25
